Calls of active or inactive are those of the source.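 The calls were made as follows, unless noted: active = GFP response above 150% of the DMSO level; inconclusive = fewer than 70 events counted for a yeast strain; inactive = the rest.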

The nature of assay [1]: RPL19A-GFP modulators, yeast TOR pathway, confirmation, cell-based, S. cerevisiae, flow cytometry, cherry picks, mother/daughter gates (AID 2270;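 active = GFP response below 50% of the DMSO control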). The settings on record: S. cerevisiae RPL19A-GFP strain, 3 h, at 10 µM, stronger effect = lower value, 100 = same GFP as DMSO wells. On the technique in general: In flow cytometry, cells or beads pass a laser one at a time.
A short description of assay [2]: LAP4-GFP expression modulators in yeast, confirmation, cell-based, cherry picks, flow cytometry, mother/daughter gates (AID 2271;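 active = GFP response above 150% of the DMSO control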;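 also: ratio of sample to DMSO plate mean so 100% equals DMSO level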). To be noted: S. cerevisiae LAP4-GFP strain, 3 h, at 10 µM, stronger effect = higher value, 100 means same as DMSO control. Summed up: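 System – GFP-fusion yeast strain · Amount – 0.2 OD600 cells · Buffer or medium – SC growth medium · Dosing – single test-compound dose, 10 µM final · Schedule – 3 h treatment at 30 °C with rotation · Detection – GFP by flow cytometry · Read-out – per-gate (all, mother, daughter) GFP response vs DMSO · Benchmarks – positive rapamycin (400 ng/mL), negative DMSO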

The nature of assay [3]: modulators of MEP2-GFP levels in yeast, confirmation, S. cerevisiae, flow cytometry GFP, cherry picks (AID 2272;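 active = GFP response above 150% of the DMSO control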;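 also: ratio of well signal to plate DMSO mean so 100% equals DMSO level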). The settings on record: S. cerevisiae MEP2-GFP strain, 3 h, at 10 µM, stronger effect = higher value.
The nature of assay [4]: AGP1-GFP expression modulators, hit retest, confirmation, cell-based, flow cytometry, S. cerevisiae, cherry picks (AID 2273).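 Also: median GFP channel fluorescence over the whole cell population gate.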 The settings on record: S. cerevisiae AGP1-GFP strain, 3 h, at 10 µM.
The nature of assay [5]: modulators of CIT2-GFP expression in yeast, confirmation, S. cerevisiae, GFP fusion, cherry picks, mother/daughter gates (AID 2274). The settings on record: S. cerevisiae CIT2-GFP strain, flow cytometry, 3 h, at 10 µM, stronger effect = higher value.
[6] abbreviates: measured here: daughter cell gate.
Setting [7] is: measured here: mother cell gate.
The mark [8] stands for this setting: measured here: daughter cell gate response.
The mark [9] stands for this setting: measured here: mother cell gate response.

Consider `CCOC(=O)Cc1csc(NC(=O)c2sc3nc4c(C)cc(C)cc4cc3c2N)n1`, for which the GFP response vs DMSO in assay [1] is 104% (inactive); in assay [1] (setting [6]) it was 96.7%; in assay [1] (setting [7]) it was 97.7%; in assay [3], 109% (inactive). The GFP response relative to DMSO in assay [2] is 84.2% (inactive); in assay [2] (setting [8]), 89.5%; in assay [2] (setting [9]), 92.1%. For the same compound, the GFP response, % of DMSO is 97.2% (inactive) in assay [4], 115% (inactive) in assay [5], 110% in assay [5] (setting [6]) and 118% in assay [5] (setting [7]).

With `O=[N+]([O-])c1cc(F)c2cccnc2c1O`, the GFP response vs DMSO in assay [1] is 98.7% (inactive); in assay [1] (setting [6]), 93.3%; in assay [1] (setting [7]), 96.7%; in assay [3], 126% (inactive). Moreover, the figures for the GFP response relative to DMSO in assay [2], in assay [2] (setting [8]) and in assay [2] (setting [9]) were 219% (active), 176% and 204%, respectively. Besides, the GFP response, % of DMSO is 125% (inactive) in assay [4], 107% (inactive) in assay [5], 101% in assay [5] (setting [6]) and 104% in assay [5] (setting [7]).

As for `O=C(Nc1nc(-c2ccc(Cl)s2)cs1)c1cccs1`, the GFP response vs DMSO in assay [1] is 93.8% (inactive); in assay [1] (setting [6]), 91%; in assay [1] (setting [7]), 93.7%; in assay [3] it was 97.2% (inactive). The GFP response relative to DMSO in assay [2] was 113% (inactive); in assay [2] (setting [8]), 107%; in assay [2] (setting [9]) it was 119%. Also, the GFP response, % of DMSO in assay [4] was 98.8% (inactive); in assay [5], 83.3% (inactive); in assay [5] (setting [6]) it was 85.2%; in assay [5] (setting [7]) it was 82.6%.

Turning to `Cc1ccc(/C=N\NC(=O)c2cc(OCC(F)(F)F)ccc2OCC(F)(F)F)cc1`, the GFP response vs DMSO in assay [1] was 100% (inactive); in assay [1] (setting [6]) it was 101%; in assay [1] (setting [7]), 100%; in assay [3], 94.1% (inactive). Further, the GFP response relative to DMSO in assay [2] was 91.5% (inactive); in assay [2] (setting [8]) it was 91.2%; in assay [2] (setting [9]), 92.9%. For the same compound, the GFP response, % of DMSO in assay [4] is 102% (inactive); in assay [5], 105% (inactive); in assay [5] (setting [6]) it was 108%; in assay [5] (setting [7]), 106%.

Turning to `CCCCc1[nH]nc2c1C1(C(=O)N(CC)c3ccccc31)C(C#N)=C(N)O2` (configuration not stated), the GFP response vs DMSO in assay [1] was 105% (inactive); in assay [1] (setting [6]), 101%; in assay [1] (setting [7]), 103%; in assay [3] it was 101% (inactive). Further, the GFP response relative to DMSO in assay [2] is 98.2% (inactive); in assay [2] (setting [8]), 97.5%; in assay [2] (setting [9]), 98.4%. The GFP response, % of DMSO in assay [4] was 106% (inactive); in assay [5] it was 102% (inactive); in assay [5] (setting [6]), 97.4%; in assay [5] (setting [7]), 95.6%.

For `COc1ccccc1-c1noc(CCC(=O)Nc2cccc(C(F)(F)F)c2)n1`, the GFP response vs DMSO in assay [1] was 98.2% (inactive); in assay [1] (setting [6]), 97.9%; in assay [1] (setting [7]) it was 98.5%; in assay [3], 107% (inactive). The GFP response relative to DMSO in assay [2] is 102% (inactive); in assay [2] (setting [8]), 104%; in assay [2] (setting [9]), 100%. The GFP response, % of DMSO is 102% (inactive) in assay [4], 100% (inactive) in assay [5], 101% in assay [5] (setting [6]) and 94.4% in assay [5] (setting [7]).

For `COc1ccc(-c2ccc(CCC(=O)O)o2)cc1`, the GFP response vs DMSO in assay [1] is 97% (inactive); in assay [1] (setting [6]), 95.1%; in assay [1] (setting [7]) it was 96.1%; in assay [3] it was 102% (inactive). The GFP response relative to DMSO in assay [2] was 126% (inactive); in assay [2] (setting [8]), 122%; in assay [2] (setting [9]) it was 126%. For the same compound, the GFP response, % of DMSO in assay [4] is 86.3% (inactive); in assay [5], 101% (inactive); in assay [5] (setting [6]), 97.2%; in assay [5] (setting [7]), 101%.

Turning to `CN1c2ccsc2/C(=N/Nc2ccc(F)cc2)CS1(=O)=O`, the GFP response vs DMSO in assay [1] was 99.2% (inactive); in assay [1] (setting [6]), 99.6%; in assay [1] (setting [7]) it was 99%; in assay [3], 114% (inactive). For the same compound, the GFP response relative to DMSO in assay [2] is 134% (inactive); in assay [2] (setting [8]) it was 130%; in assay [2] (setting [9]) it was 134%. The GFP response, % of DMSO in assay [4] was 103% (inactive); in assay [5], 109% (inactive); in assay [5] (setting [6]), 108%; in assay [5] (setting [7]) it was 109%.

In the case of `COC(=O)Nc1ccc2c(c1)N(C(=O)CCN1CCN3CCCC3C1)c1ccccc1CC2` (configuration not stated), the GFP response vs DMSO in assay [1] was 102% (inactive); in assay [1] (setting [6]) it was 101%; in assay [1] (setting [7]), 102%; in assay [3], 104% (inactive). Besides, the GFP response relative to DMSO in assay [2] is 96.2% (inactive); in assay [2] (setting [8]), 97.2%; in assay [2] (setting [9]), 99.3%. The GFP response, % of DMSO in assay [4] was 106% (inactive); in assay [5] it was 104% (inactive); in assay [5] (setting [6]), 99.7%; in assay [5] (setting [7]), 105%.

For the compound `O=C(Oc1ccnc2cc(Cl)ccc12)N1CCCCCC1`, the GFP response vs DMSO in assay [1] is 99.3% (inactive); in assay [1] (setting [6]) it was 97.3%; in assay [1] (setting [7]), 95%; in assay [3], 437% (active). The GFP response relative to DMSO was 114% (inactive) in assay [2], 111% in assay [2] (setting [8]) and 117% in assay [2] (setting [9]). Besides, the GFP response, % of DMSO in assay [4] is 185% (active); in assay [5] it was 92.6% (inactive); in assay [5] (setting [6]), 93.2%; in assay [5] (setting [7]), 89.1%.

In the case of `COC(=O)/C(=C/c1c[nH]c2ccccc12)[N+](=O)[O-]`, the GFP response vs DMSO in assay [1] was 99.6% (inactive); in assay [1] (setting [6]) it was 95.1%; in assay [1] (setting [7]), 95.1%; in assay [3], 111% (inactive). Besides, the GFP response relative to DMSO in assay [2] was 162% (active); in assay [2] (setting [8]) it was 149%; in assay [2] (setting [9]), 164%. Besides, the GFP response, % of DMSO in assay [4] was 86.9% (inactive); in assay [5], 89.8% (inactive); in assay [5] (setting [6]) it was 89.9%; in assay [5] (setting [7]), 80.7%.

Take `CCOC(=O)C1=C(Cc2ccc(Cl)cc2)C(=O)c2ccccc2C1=O`: the GFP response vs DMSO in assay [1] was 99.1% (inactive); in assay [1] (setting [6]), 98.5%; in assay [1] (setting [7]), 98.1%; in assay [3] it was 104% (inactive). Also, the results for the GFP response relative to DMSO in assay [2], in assay [2] (setting [8]) and in assay [2] (setting [9]) were 112% (inactive), 107% and 111%, respectively. Further, the GFP response, % of DMSO in assay [4] is 97.3% (inactive); in assay [5], 99.3% (inactive); in assay [5] (setting [6]) it was 102%; in assay [5] (setting [7]) it was 94.5%.

Source of the values: PubChem BioAssay.
